Converted amounts (≈) assume the structure as drawn. The source made the active and inactive calls. The calls are words filed in the database; no cut-off is given here.
Experiments:
Pseudomonas aeruginosa [1] = experiment: Antibacterial activity against Pseudomonas aeruginosa ATCC 27853 after 18 hrs by agar dilution method; assay type: functional; conditions: ATCC 27853, 18 h
Enterococcus faecalis [2] = experiment: Antibacterial activity against vancomycin-resistant Enterococcus faecalis 09-9 after 18 hrs by agar dilution method; assay type: functional
Enterococcus faecium [3] = experiment: Antibacterial activity against vancomycin-resistant Enterococcus faecium 12-1 after 18 hrs by agar dilution method; assay type: functional
Proteus mirabilis = experiment: Antibacterial activity against Proteus mirabilis 12-6 after 18 hrs by agar dilution method; assay type: functional; conditions: 12-6, 18 h
Escherichia coli [4] = experiment: Antibacterial activity against extended-spectrum beta-lactamase-negative Escherichia coli 12-14 after 18 hrs by agar dilution method; assay type: functional; conditions: 12-14, 18 h
Serratia marcescens = experiment: Antibacterial activity against Serratia marcescens ATCC 21074 after 18 hrs by agar dilution method; assay type: functional; conditions: ATCC 21074, 18 h
Pseudomonas aeruginosa [5] = experiment: Antibacterial activity against Pseudomonas aeruginosa PAO1 after 18 hrs by agar dilution method; assay type: functional; conditions: PAO1, 18 h
Escherichia coli [6] = experiment: Antibacterial activity against extended-spectrum beta-lactamase-negative Escherichia coli ATCC 25922 after 18 hrs by agar dilution method; assay type: functional; conditions: ATCC 25922, 18 h
Morganella morganii = experiment: Antibacterial activity against Morganella morganii ATCC 25830 after 18 hrs by agar dilution method; assay type: functional; conditions: ATCC 25830, 18 h
Klebsiella pneumoniae [7] = experiment: Antibacterial activity against extended-spectrum beta-lactamase-positive Klebsiella pneumoniae ATCC 700603 after 18 hrs by agar dilution method; assay type: functional; conditions: Klebsiella pneumoniae, 700603, 18 h
Escherichia coli [8] = experiment: Antibacterial activity against extended-spectrum beta-lactamase-positive Escherichia coli 12-15 after 18 hrs by agar dilution method; assay type: functional; conditions: 12-15, 18 h
Klebsiella pneumoniae [9] = experiment: Antibacterial activity against extended-spectrum beta-lactamase-negative Klebsiella pneumoniae 7 after 18 hrs by agar dilution method; assay type: functional; conditions: Klebsiella pneumoniae, 7, 18 h
[10] = test system: Staphylococcus epidermidis; experiment: Antibacterial activity against methicillin-resistant Staphylococcus epidermidis 12-8 after 18 hrs by agar dilution method; assay type: functional
Proteus vulgaris = experiment: Antibacterial activity against Proteus vulgaris ATCC 29905 after 18 hrs by agar dilution method; assay type: functional; conditions: ATCC 29905, 18 h
Klebsiella pneumoniae [11] = experiment: Antibacterial activity against extended-spectrum beta-lactamase-negative Klebsiella pneumoniae 12-4 after 18 hrs by agar dilution method; assay type: functional; conditions: 12-4, 18 h
Klebsiella pneumoniae [12] = experiment: Antibacterial activity against extended-spectrum beta-lactamase-positive Klebsiella pneumoniae 12-8 after 18 hrs by agar dilution method; assay type: functional; conditions: 12-8, 18 h
[13] = test system: Stenotrophomonas maltophilia; experiment: Antibacterial activity against Stenotrophomonas maltophilia ATCC 13636 after 18 hrs by agar dilution method; assay type: functional; conditions: ATCC 13636, 18 h
Citrobacter freundii = experiment: Antibacterial activity against Citrobacter freundii ATCC 43864 after 18 hrs by agar dilution method; assay type: functional; conditions: ATCC 43864, 18 h
Candida albicans = experiment: Antifungal activity against Candida albicans ATCC 10231 after 18 hrs by agar dilution method; assay type: functional; conditions: ATCC 10231, 18 h
Staphylococcus aureus [14] = experiment: Antibacterial activity against methicillin-resistant Staphylococcus aureus ATCC 33591 after 18 hrs by agar dilution method; assay type: functional
Klebsiella aerogenes = experiment: Antibacterial activity against Enterobacter aerogenes ATCC 13048 after 18 hrs by agar dilution method; assay type: functional; conditions: ATCC 13048, 18 h
Enterobacter cloacae = experiment: Antibacterial activity against Enterobacter cloacae ATCC 43560 after 18 hrs by agar dilution method; assay type: functional; conditions: ATCC 43560, 18 h
Staphylococcus aureus [15] = experiment: Antibacterial activity against methicillin-resistant Staphylococcus aureus 12-33 after 18 hrs by agar dilution method; assay type: functional
Providencia rettgeri = experiment: Antibacterial activity against Providencia rettgeri ATCC 31052 after 18 hrs by agar dilution method; assay type: functional; conditions: ATCC 31052, 18 h
Klebsiella pneumoniae [16] = experiment: Antibacterial activity against NDM-1 positive Klebsiella pneumoniae ATCC BAA-2146 after 18 hrs by agar dilution method; assay type: functional; conditions: ATCC BAA-2146, 18 h
Pseudomonas aeruginosa [17] = experiment: Antibacterial activity against Pseudomonas aeruginosa 12-16 after 18 hrs by agar dilution method; assay type: functional; conditions: 12-16, 18 h
Escherichia coli [18] = experiment: Antibacterial activity against extended-spectrum beta-lactamase-negative Escherichia coli 1515 after 18 hrs by agar dilution method; assay type: functional; conditions: Escherichia coli, 1515, 18 h
[19] = test system: Acinetobacter calcoaceticus; experiment: Antibacterial activity against Acinetobacter calcoaceticus ATCC 19606 after 18 hrs by agar dilution method; assay type: functional; conditions: ATCC 19606, 18 h
HeLa = experiment: Cytotoxicity against human HeLa cells after 48 hrs by SRB assay; assay type: functional, cell-based
Outline: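 HeLa human cervical carcinoma cells obtained from ATCC. Cytotoxicity was read by sulforhodamine B staining following an earlier published protocol, with doxorubicin hydrochloride as positive control. Values are reported as IC50.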

Enterococcus faecalis [20] = experiment: Antibacterial activity against vancomycin-resistant Enterococcus faecalis ATCC 51299 after 18 hrs by agar dilution method; assay type: functional
Enterococcus faecium [21] = experiment: Antibacterial activity against vancomycin-resistant Enterococcus faecium ATCC 700221 after 18 hrs by agar dilution method; assay type: functional

SMILES	MIC (Pseudomonas aeruginosa [1]) [µg/mL]	Activity (Enterococcus faecalis [2])	Activity (Enterococcus faecium [3])	MIC (Proteus mirabilis) [µg/mL]	MIC (Escherichia coli [4]) [µg/mL]	MIC (Serratia marcescens) [µg/mL]	MIC (Pseudomonas aeruginosa [5]) [µg/mL]	MIC (Escherichia coli [6]) [µg/mL]	MIC (Morganella morganii) [µg/mL]	MIC (Klebsiella pneumoniae [7]) [µg/mL]	MIC (Escherichia coli [8]) [µg/mL]	MIC (Klebsiella pneumoniae [9]) [µg/mL]	Activity [10]	MIC (Proteus vulgaris) [µg/mL]	MIC (Klebsiella pneumoniae [11]) [µg/mL]	MIC (Klebsiella pneumoniae [12]) [µg/mL]	MIC [13] [µg/mL]	MIC (Citrobacter freundii) [µg/mL]	MIC (Candida albicans) [µg/mL]	Activity (Staphylococcus aureus [14])	also measured
CNC(=N)NCCC/C=C/CCC[C@H](C)C[C@H](C)[C@H]1OC(=O)[C@H](C)[C@H](O)/C=C/[C@H](C)[C@H](O)C[C@H](O)[C@H](C)[C@@H](O)CC[C@H](C)[C@H](O)C[C@]2(O)O[C@H](C[C@@H](O)C[C@H](OC(=O)CC(=O)O)C[C@@H](O)[C@H](C)[C@H](O)/C=C/C=C/[C@@H]1C)C[C@H](OC(=O)CC(=O)O)[C@H]2O	> 64	Active	Active	> 64	> 64	> 64	> 64	> 64	> 64	> 64	> 64	> 64	Active	> 64	> 64	> 64	> 64	> 64	8 to 32 (≈ 6.51 to 26 µM)	Active	MIC (Klebsiella aerogenes): > 64 µg/mL; MIC (Enterobacter cloacae): > 64 µg/mL; Activity (Staphylococcus aureus [15]): Active; MIC (Providencia rettgeri): > 64 µg/mL; MIC (Klebsiella pneumoniae [16]): > 64 µg/mL; MIC (Pseudomonas aeruginosa [17]): > 64 µg/mL; MIC (Escherichia coli [18]): > 64 µg/mL; MIC [19]: > 64 µg/mL; IC50 (HeLa): > 10 µM; Activity (Enterococcus faecalis [20]): Active; Activity (Enterococcus faecium [21]): Active
CNC(=N)NCCC/C=C/CCC[C@H](C)C[C@H](C)[C@@H](O)[C@@H](C)/C=C/C=C/[C@@H](O)[C@@H](C)[C@H](O)C[C@@H](O)C[C@H](O)C[C@@H](O)C[C@H](O)[C@@H](O)C(O)C[C@@H](O)[C@@H](C)CC[C@H](O)[C@@H](C)[C@@H](O)C[C@@H](O)[C@@H](C)/C=C/[C@@H](O)[C@@H](C)C(=O)O (some centres undefined)	> 64	Active	Active	> 64	> 64	> 64	> 64	> 64	> 64	> 64	> 64	> 64	Active	> 64	> 64	> 64	> 64	> 64	8 to 32 (≈ 7.43 to 29.7 µM)	Active	MIC (Klebsiella aerogenes): > 64 µg/mL; MIC (Enterobacter cloacae): > 64 µg/mL; Activity (Staphylococcus aureus [15]): Active; MIC (Providencia rettgeri): > 64 µg/mL; MIC (Klebsiella pneumoniae [16]): > 64 µg/mL; MIC (Pseudomonas aeruginosa [17]): > 64 µg/mL; MIC (Escherichia coli [18]): > 64 µg/mL; MIC [19]: > 64 µg/mL; IC50 (HeLa): > 10 µM; Activity (Enterococcus faecalis [20]): Active; Activity (Enterococcus faecium [21]): Active
CNC(=N)NCCC/C=C/CCC[C@H](C)C[C@H](C)[C@H]1OC(=O)[C@H](C)[C@H](O)/C=C/[C@H](C)[C@H](O)C[C@H](O)[C@H](C)[C@@H](O)CC[C@H](C)[C@H](OC(=O)CC(=O)O)C[C@]2(O)O[C@H](C[C@@H](OC(=O)CC(=O)O)C[C@H](O)C[C@@H](O)[C@H](C)[C@H](O)/C=C/C=C/[C@@H]1C)C[C@H](O)[C@H]2O	> 64	Active	Active	> 64	> 64	> 64	> 64	> 64	> 64	> 64	> 64	> 64	Active	> 64	> 64	> 64	> 64	> 64	8 to 32 (≈ 6.51 to 26 µM)	Active	MIC (Klebsiella aerogenes): > 64 µg/mL; MIC (Enterobacter cloacae): > 64 µg/mL; Activity (Staphylococcus aureus [15]): Active; MIC (Providencia rettgeri): > 64 µg/mL; MIC (Klebsiella pneumoniae [16]): > 64 µg/mL; MIC (Pseudomonas aeruginosa [17]): > 64 µg/mL; MIC (Escherichia coli [18]): > 64 µg/mL; MIC [19]: > 64 µg/mL; IC50 (HeLa): 3 to 9 µM; Activity (Enterococcus faecalis [20]): Active; Activity (Enterococcus faecium [21]): Active
CNC(=N)NCCC/C=C/CCC[C@H](C)C[C@H](C)[C@H]1OC(=O)[C@H](C)[C@H](O)/C=C/[C@H](C)[C@H](O)C[C@H](O)[C@H](C)[C@@H](O)CC[C@H](C)[C@H](O)CC(O)[C@H](O)[C@@H](O)C[C@H](O)C[C@@H](O)C[C@H](O)C[C@@H](O)[C@H](C)[C@H](O)/C=C/C=C/[C@@H]1C (some centres undefined)	> 64	Active	Active	> 64	> 64	> 64	> 64	> 64	> 64	> 64	> 64	> 64	Active	> 64	> 64	> 64	> 64	> 64	8 to 32 (≈ 7.56 to 30.2 µM)	Active	MIC (Klebsiella aerogenes): > 64 µg/mL; MIC (Enterobacter cloacae): > 64 µg/mL; Activity (Staphylococcus aureus [15]): Active; MIC (Providencia rettgeri): > 64 µg/mL; MIC (Klebsiella pneumoniae [16]): > 64 µg/mL; MIC (Pseudomonas aeruginosa [17]): > 64 µg/mL; MIC (Escherichia coli [18]): > 64 µg/mL; MIC [19]: > 64 µg/mL; IC50 (HeLa): > 10 µM; Activity (Enterococcus faecalis [20]): Active; Activity (Enterococcus faecium [21]): Active
